Converted amounts (≈) assume the structure as drawn. “And” between values parts separate entries of the source, which are not always exact repeats. Equal entries are not always repeated.
What was measured:
[1] = successive pKa of the acid itself; no reference given; cited from earlier work
[2] = test system: Cdk-9; conditions: read-out: Cdk-9 IC50; cited from earlier work
[3] = solubility in reaction solvents for scale-up; format: physicochemical
[4] = target: Cdk-9/T1 (Homo sapiens, UniProt P50750); test: Cdk-9/T1 radioactive; format: biochemical; conditions: read-out: % inhibition (±SD) Cdk-9/T1, 500 nM
Outline: (§1)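 Radioactive filter-binding kinase assay using 33P-ATP, run at an external kinase-profiling centre, with the test compound at 500 nM. Enzyme activity remaining was expressed as a percentage of control, and % inhibition was calculated as 100 − % enzyme activity.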

[5] = in vitro dissolution under sink conditions; format: physicochemical
Outline: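 Samples (1 mL) were taken at 15, 30, 60, 120, 240 and 360 min and replaced with fresh prewarmed medium. Samples were filtered (0.45 μm PVDF), diluted in methanol and quantified by HPLC. Runs were in triplicate. AUC0–t was obtained by the trapezoidal rule to the last time point.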

[6] = moisture content by loss on drying; format: physicochemical; conditions: at the end of 6 months
[7] = oral pharmacokinetics in BALB/c mice; format: in vivo; conditions: 50 mg/kg
Outline: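 Male BALB/c mice aged 8–13 weeks received a single oral dose of 50 mg/kg in 1% v/v Tween 80 + 0.5% w/v sodium CMC. Retro-orbital blood was collected into K2EDTA (n = 3/time point) at 0.25–24 h. Plasma was prepared within 30 min and stored below −60 °C. Plasma was analysed by LC-MS/MS (LLOQ 5.05 ng/mL), and parameters were derived by noncompartmental analysis.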

[8] = thermodynamic equilibrium solubility in water; format: physicochemical; conditions: 25 °C, 24 h
Outline: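 Excess solid was added to water, vortexed for 5 min, then shaken at 300 rpm and 25 °C for 24 h. After centrifugation (14 000 rpm, 10 min), the supernatant was quantified by reversed-phase C18 HPLC. Elution used a methanol/0.1% formic acid gradient with photodiode detection and a 37 °C column. Calibration covered 5–160 μg/mL.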

[9] = target: Cdk-2/A (Homo sapiens, UniProt P24941); test: Cdk-2/A radioactive; format: biochemical; conditions: read-out: % inhibition (±SD) Cdk-2/A, 500 nM
Outline: as §1

Cdk-9/T1, sequence (P50750 whole entry): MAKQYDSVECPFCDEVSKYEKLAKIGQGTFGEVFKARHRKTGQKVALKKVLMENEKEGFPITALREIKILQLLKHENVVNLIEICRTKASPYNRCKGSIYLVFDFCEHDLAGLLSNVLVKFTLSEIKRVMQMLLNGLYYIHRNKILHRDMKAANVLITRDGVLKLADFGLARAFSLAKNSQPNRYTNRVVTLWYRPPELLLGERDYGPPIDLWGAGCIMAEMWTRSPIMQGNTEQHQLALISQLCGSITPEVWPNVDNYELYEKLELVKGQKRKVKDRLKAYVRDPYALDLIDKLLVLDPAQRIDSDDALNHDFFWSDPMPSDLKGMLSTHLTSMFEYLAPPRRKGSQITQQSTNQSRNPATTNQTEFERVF
Cdk-9/T1, sequence (O60563 whole entry partner): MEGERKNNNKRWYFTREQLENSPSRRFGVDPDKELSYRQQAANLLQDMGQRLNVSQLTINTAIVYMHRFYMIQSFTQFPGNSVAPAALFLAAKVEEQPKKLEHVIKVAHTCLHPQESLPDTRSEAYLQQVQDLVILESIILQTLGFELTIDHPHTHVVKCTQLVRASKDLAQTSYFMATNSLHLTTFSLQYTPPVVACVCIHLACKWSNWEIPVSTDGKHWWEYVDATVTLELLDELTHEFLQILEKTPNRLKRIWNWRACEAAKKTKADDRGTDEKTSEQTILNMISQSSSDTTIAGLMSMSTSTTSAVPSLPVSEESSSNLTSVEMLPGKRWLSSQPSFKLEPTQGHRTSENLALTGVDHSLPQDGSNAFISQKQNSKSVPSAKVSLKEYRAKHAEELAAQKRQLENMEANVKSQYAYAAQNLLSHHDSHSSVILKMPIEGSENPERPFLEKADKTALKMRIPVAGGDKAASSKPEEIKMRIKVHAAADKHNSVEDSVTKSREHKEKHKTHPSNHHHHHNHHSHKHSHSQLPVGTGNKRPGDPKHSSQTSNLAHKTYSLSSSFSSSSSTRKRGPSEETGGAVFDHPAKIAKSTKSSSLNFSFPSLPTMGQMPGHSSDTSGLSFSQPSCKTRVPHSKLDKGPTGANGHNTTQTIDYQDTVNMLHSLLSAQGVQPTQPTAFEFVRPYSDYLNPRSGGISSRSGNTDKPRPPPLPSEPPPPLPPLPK

Row | Compound | pKa values of counterions [1] | IC50 [2] | solubility in methanol [3] | solubility ([3]; methanol, solubility in methanol) | inhibition at 0.5 µM [4] | % drug dissolved in HCl buffer (pH 1.2) at 30 min ([5]; HCl buffer pH 1.2, 0.25% SLS, 30 min) | AUC0–t (mean ± SEM), dissolution in HCl buffer (pH 1.2) ([5]; HCl buffer pH 1.2, 0.25% w/v SLS) | dissolution in phosphate buffer (pH 6.8) at the end of 60 min ([5]; phosphate buffer pH 6.8, 0.25% SLS, 60 min) | AUC0–t (mean ± SEM), dissolution in phosphate buffer (pH 6.8) ([5]; phosphate buffer pH 6.8, 0.25% w/v SLS) | AUC0–t (mean ± SEM), dissolution in water ([5]; water, 0.25% w/v SLS) | dissolution in water at the end of 120 min ([5]; water, 0.25% w/v SLS, 37 °C, 120 min) | % moisture content [6] | T1/2 [7] | AUC(0-t) ([7]; male, BALB/c, mouse, plasma, po, AUC0–t) | Cmax ([7]; male, BALB/c, mouse, plasma, po, Cmax) | Tmax ([7]; male, BALB/c, mouse, plasma, po, Tmax) | thermodynamic equilibrium solubility in water [8] | inhibition at 0.5 µM [9]
1 | O=C(O)CC(O)(CC(=O)O)C(=O)O [citric acid] | 3.73 | – | – | – | – | – | – | – | – | – | – | – | – | – | – | – | – | –
2 | CN1CC[C@H](c2c(O)cc(O)c3c(=O)cc(/C=C/c4c(Cl)cccc4Cl)oc23)[C@H](O)C1 [IIIM-290, 2-((E)-2,6-Dichlorostyryl)-5,7-dihydroxy-8-((3S,4R)-3-hydroxy-1-methylpiperidin-4-yl)-4H-chromen-4-one] | – | 1.9 nM | 500 µg/mL (≈ 1080 µM) | ~500 µg/mL (≈ 1080 µM) | 94 ± 0.8% | 83% | 2102.46 ± 80.09 μg/mL min | 63% | 4898.69 ± 317.03 μg/mL min | 3557.23 ± 247.03 µg·min/mL | 49 % w/v | 3.5 % w/w | 1.92 h | 2570 ng·h/mL | 656 ng/mL | 1 h | ~8.6 µg/mL and 8.61 ± 1.8 µg/mL | 90 ± 0.2%
3 | Nc1ccc(C(=O)O)cc1 [4-aminobenzoic acid] | 2.38 | – | – | – | – | – | – | – | – | – | – | – | – | – | – | – | – | –
